The values that follow come from publication PMC6448791 (Journal of natural products, 2017).

One may read the IC50 as the concentration at which inhibition is half-maximal.

The subject of data set [1] is rabbit erythrocytes. The experiment in a line: Hemolytic assay. Format: cell-based. Particulars: for HD50 (concentration inducing 50% of erythrocyte hemolysis): 37 °C, 60 min, PBS pH 7.4; for fold lower hemolytic toxicity than 1: HD50 relative to compound 1, rabbit erythrocytes.
The subject of data set [2] is BGC-823 (gastric carcinoma). As to the kind of experiment: MTT cytotoxicity assay, BGC-823. Format: cell-based, human. The method in brief:
(§1)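 Cells kept in RPMI-1640 with 10% FBS, penicillin and streptomycin at 37 °C under 5% CO2. Seeded at 5 × 10^4 cells/mL and pre-incubated 24 h. Exposed to test compound at preset concentrations for 48 h. MTT (0.5 mg/mL) added for 4 h, formazan dissolved in DMSO, A490 read. Inhibition % = (ODc − ODt)/ODc × 100. Cisplatin as positive control.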
For orientation: Tetrazolium assays rely on reduction of a dye to a coloured formazan, in cell work by metabolically active cells.

Data set [3] has as its system SMMC-771 (hepatocellular carcinoma). As to the kind of experiment: MTT cytotoxicity assay, SMMC-7721. Format: cell-based, human. An outline of the steps: as §1
The subject of data set [4] is all five tested human cancer cell lines. As to the kind of experiment: SRB cytotoxicity, all five tested human cancer cell lines. As to conditions: read-out: IC50 against all five tested human cancer cell lines. Format: cell-based. An outline of the steps: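 ATCC-sourced lines grown in RPMI-1640 with 10% FBS at 37 °C, 5% CO2. Seeded at 3–5 × 10^3 cells/well in medium already containing graded test compound, then 72 h exposure. Fixed with cold 50% TCA for 30 min, stained with 0.04% SRB for 30 min, bound dye taken up in 10 mM Tris base, A515 read.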

Data set [5] has as its system PARP, pro-caspase-3, pro-caspase-9, pro-caspase-8. The experiment in a line: Western blot of apoptosis-related proteins. Format: cell-based. An outline of the steps:
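A549 cells treated with test compound for 24 h beside untreated control. Lysed in 100 mM Tris-Cl pH 6.8, 4% SDS, 20% glycerol, 200 mM β-mercaptoethanol, 1 mM PMSF plus aprotinin, then spun 12000g for 15 min at 4 °C. Protein measured by BCA, run on 10–15% SDS-PAGE and moved to PVDF. Primary antibodies overnight at 4 °C, HRP secondary, ECL detection; lamin A probed.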
(In general: In western blotting, separated proteins are transferred to a membrane and probed.)

Data set [6] has as its system A549 human lung cancer cell line. The experiment in a line: SRB cytotoxicity assay, A549. Format: cell-based. For orientation: The SRB assay estimates cell density from bound dye.
In data set [7] the test system is erythrocytes. Particulars: cited from earlier work.
[8] abbreviates: Homo sapiens, BGC-823, read-out: IC50 BGC-823.
Setting [9] is: Homo sapiens, SMMC-7721, read-out: IC50 SMMC-771.
Where [10] appears, read: 24 h treatment, compared to controls.
[11] abbreviates: as the concentration of 14 increased.

Values joined by “and” are separate entries in the source; they are usually repeats but may differ in a detail not shown here. Equal entries are not always repeated. Where two headings read alike, the source gives them in different places.

Turning to `C[C@@H]1O[C@@H](O[C@H]2[C@H](O[C@H]3CC[C@@]4(C)[C@@H](CC[C@]5(C)[C@@H]4C(=O)C=C4[C@@H]6CC(C)(C)CC[C@]6(C(=O)O)CC[C@]45C)[C@]3(C)CO)OC[C@H](O[C@@H]3O[C@H](CO)[C@@H](O)[C@H](O)[C@H]3O)[C@@H]2O)[C@H](O)[C@H](O)[C@H]1O` [compound 4, 3β,23-Dihydroxy-11-oxo-olean-12-en-28-oic acid-3-O-α-L-rhamnopyranosyl-(1→2)-[β-D-gluco-pyranosyl-(1→4)]-α-L-arabinopyranoside], the “HD50 (concentration inducing 50% of erythrocyte hemolysis)” value in data set [1] (rabbit erythrocytes) is 239 µM and 239 ± 22.2 µM. The IC50 in data set [2] (setting [8]) and in data set [3] (setting [9]) was greater than 10 µM throughout.

`C[C@@H]1O[C@@H](O[C@H]2[C@H](O[C@H]3CC[C@@]4(C)[C@@H](CC[C@]5(C)[C@@H]4C(=O)C=C4[C@@H]6CC(C)(C)CC[C@]6(C(=O)NCC(=O)O)CC[C@]45C)[C@]3(C)CO)OC[C@H](O[C@@H]3O[C@H](CO)[C@@H](O)[C@H](O)[C@H]3O)[C@@H]2O)[C@H](O)[C@H](O)[C@H]1O` [compound 7, 3β,23-Dihydroxy-11-oxo-olean-12-en-28-(glycine)oic acid-3-O-α-L-rhamnopyranosyl-(1→2)-[β-D-glucopyranosyl-(1→4)]-α-L-arabinopyranoside]: in data set [1] (rabbit erythrocytes), the “HD50 (concentration inducing 50% of erythrocyte hemolysis)” value is 290−308 μM and 290 ± 27.0 μM. The IC50 in data set [2] (setting [8]) and in data set [3] (setting [9]) was greater than 10 µM each time.

For `C[C@@H]1O[C@@H](O[C@H]2[C@H](O[C@H]3CC[C@@]4(C)[C@@H](CC[C@]5(C)[C@@H]4CC(=O)[C@@H]4[C@@H]6CC(C)(C)CC[C@]6(C(=O)O)CC[C@]45C)[C@]3(C)CO)OC[C@H](O[C@@H]3O[C@H](CO)[C@@H](O)[C@H](O)[C@H]3O)[C@@H]2O)[C@H](O)[C@H](O)[C@H]1O` [compound 9, 3β,23-Dihydroxy-12-oxo-olean-28-oic acid-3-O-a-L-rhamnopyranosyl-(1→2)-[β-D-glucopyranosyl-(1→4)]-a-L-arabinopyranoside], the “fold lower hemolytic toxicity than 1” value in data set [1] is “at least 10 fold”. Besides, the “HD50 (concentration inducing 50% of erythrocyte hemolysis)” value in data set [1] (rabbit erythrocytes) is 73.1 µM and 73.1 ± 9.0 µM. Further, the IC50 in data set [2] (setting [8]) and in data set [3] (setting [9]) was greater than 10 µM in each case.

For the compound `C[C@@H]1O[C@@H](O[C@H]2[C@H](O[C@H]3CC[C@@]4(C)[C@@H](CC[C@]5(C)[C@@H]4CC(=O)[C@]46OC(=O)[C@@]7(CCC(C)(C)C[C@H]74)CC[C@@]56C)[C@]3(C)CO)OC[C@H](O[C@@H]3O[C@H](CO)[C@@H](O)[C@H](O)[C@H]3O)[C@@H]2O)[C@H](O)[C@H](O)[C@H]1O` [compound 10, 3β,23-Dihydroxy-12-oxo-olean-28-oic acid-28,13β-lactone-3-O-α-L-rhamnopyranosyl-(1→2)-[β-D-glucopyranosyl-(1→4)]-α-L-arabinopyranoside], in data set [1], the “fold lower hemolytic toxicity than 1” value is roughly 50 fold. Further, the “HD50 (concentration inducing 50% of erythrocyte hemolysis)” value in data set [1] (rabbit erythrocytes) was 290 μM and 290−308 μM and 290 ± 25.5 μM. For the same compound, the IC50 in data set [2] (setting [8]) and in data set [3] (setting [9]) was greater than 10 µM in each case.

As to `C[C@@H]1O[C@@H](O[C@H]2[C@H](O[C@H]3CC[C@@]4(C)[C@@H](CC[C@]5(C)[C@@H]4C[C@H](O)[C@]46OC(=O)[C@@]7(CCC(C)(C)C[C@H]74)CC[C@]65C)[C@]3(C)CO)OC[C@H](O[C@@H]3O[C@H](CO)[C@@H](O)[C@H](O)[C@H]3O)[C@@H]2O)[C@H](O)[C@H](O)[C@H]1O` [compound 11, 33β,12α,23-Trihydroxyolean-28-oic acid 28,13β-lactone-3-O-α-3L3-rhamnopyranosyl-(1→32)-[β-3D3-glucopyranosyl-(1→34)]-α-3L3-arabinopyranoside], the “fold lower hemolytic toxicity than 1” value in data set [1] is roughly 50 fold. Moreover, the “HD50 (concentration inducing 50% of erythrocyte hemolysis)” value in data set [1] (rabbit erythrocytes) is 308 μM and 290−308 μM and 308 ± 24.2 μM. In addition, the IC50 in data set [2] (setting [8]) and in data set [3] (setting [9]) was greater than 10 µM throughout.

Turning to `CC(=O)OC[C@@]1(C)[C@@H]2CC[C@]3(C)[C@H](CC=C4[C@@H]5CC(C)(C)CC[C@]5(C(=O)O)CC[C@]43C)[C@@]2(C)CC[C@@H]1OC(C)=O` [compound 12, 3β,23-Diacetoxyolean-12-en-28-oic acid], the “HD50 (concentration inducing 50% of erythrocyte hemolysis)” value in data set [1] (rabbit erythrocytes) is greater than 500 µM.

Take `CCOC(=O)CNC(=O)[C@]12CCC(C)(C)C[C@H]1C1=CC[C@@H]3[C@@]4(C)CC[C@H](OC(C)=O)[C@@](C)(COC(C)=O)[C@@H]4CC[C@@]3(C)[C@]1(C)CC2` [compound 13, 3β,23-Diacetoxyolean-12-en-N-[glycineethyl ester]-28-formamide]: the “HD50 (concentration inducing 50% of erythrocyte hemolysis)” value in data set [1] (rabbit erythrocytes) was greater than 500 µM.

As for `CCOC(=O)CCCNC(=O)[C@]12CCC(C)(C)C[C@H]1C1=CC[C@@H]3[C@@]4(C)CC[C@H](OC(C)=O)[C@@](C)(COC(C)=O)[C@@H]4CC[C@@]3(C)[C@]1(C)CC2` [compound 14, 3β,23-Diacetoxyolean-12-en-N-[4-aminobutanoic acid ethyl ester]-28-formamide], in data set [4], the IC50 lay in the range of 2.8 to 8.6 µM. Also, in data set [5] (setting [10]), the “expression of pro-caspase-3” value is reported as “decreased”, the “expression of pro-caspase-8” value is reported as “decreased” and the “expression of pro-caspase-9” value is “decreased”. In data set [5] (setting [11]), the “expression of PARP” value is “decreased” and the “expression of cleaved PARP” value was “increased”. For the same compound, the “HD50 (concentration inducing 50% of erythrocyte hemolysis)” value in data set [1] (rabbit erythrocytes) was greater than 500 µM.

As for `CCOC(=O)CCCCCNC(=O)[C@]12CCC(C)(C)C[C@H]1C1=CC[C@@H]3[C@@]4(C)CC[C@H](OC(C)=O)[C@@](C)(COC(C)=O)[C@@H]4CC[C@@]3(C)[C@]1(C)CC2` [compound 15, 3β,23-Diacetoxyolean-12-en-N-[6-aminocaproic acid ethyl ester]-28-formamide], the “HD50 (concentration inducing 50% of erythrocyte hemolysis)” value in data set [1] (rabbit erythrocytes) is greater than 500 µM.

For `CC1(C)CC[C@]2(C(=O)NCC(=O)O)CC[C@]3(C)C(=CC[C@@H]4[C@@]5(C)CC[C@H](O)[C@@](C)(CO)[C@@H]5CC[C@]43C)[C@@H]2C1` [compound 16, 3β,23-Dihydroxyolean-12-en-28-(glycine)oic acid amide], in data set [1] (rabbit erythrocytes), the “HD50 (concentration inducing 50% of erythrocyte hemolysis)” value is greater than 500 µM.

For `CC1(C)CC[C@]2(C(=O)NCCCC(=O)O)CC[C@]3(C)C(=CC[C@@H]4[C@@]5(C)CC[C@H](O)[C@@](C)(CO)[C@@H]5CC[C@]43C)[C@@H]2C1` [compound 17, 3β,23-Dihydroxyolean-12-en-28-(4-aminobutanoic acid)oic acid amide], in data set [1] (rabbit erythrocytes), the “HD50 (concentration inducing 50% of erythrocyte hemolysis)” value was greater than 500 µM.

Turning to `CC1(C)CC[C@]2(C(=O)NCCCCCC(=O)O)CC[C@]3(C)C(=CC[C@@H]4[C@@]5(C)CC[C@H](O)[C@@](C)(CO)[C@@H]5CC[C@]43C)[C@@H]2C1` [compound 18, 3β,23-Dihydroxyolean-12-en-28-(6-aminocaproic acid)oic acid amide], in data set [1] (rabbit erythrocytes), the “HD50 (concentration inducing 50% of erythrocyte hemolysis)” value is greater than 500 µM.

`CC1(C)CC[C@]2(C(=O)O)CC[C@]3(C)C(=CC[C@@H]4[C@@]5(C)CC[C@H](O)[C@@](C)(CO)[C@@H]5CC[C@]43C)[C@@H]2C1` [hederagenin, reference compound]: the “cytotoxicity toward A549 cancer cells (in words)” value in data set [6] is “inactive”. In addition, in data set [1] (rabbit erythrocytes), the “hemolytic toxicity (in words)” value is on record as “low hemolytic toxicity” and the “HD50 (concentration inducing 50% of erythrocyte hemolysis)” value is greater than 200 µM.

As for “hederagenin 3-O-α-L-rhamnopyr-anosyl-(1→2)-[β-D-glucopyranosyl-(1→4)]-α-L-arabinopyrano-side [compound 1]”, in data set [1] (rabbit erythrocytes), the “HD50 (concentration inducing 50% of erythrocyte hemolysis)” value is 6.3 µM and 6.3 ± 0.58 µM. The IC50 turned out to be 7.2 µM in data set [2] (read-out: IC50 BGC-823, MTT assay) and 4.4 µM in data set [3] (read-out: IC50 SMMC-771, MTT assay). The “HD50 (hemolytic toxicity)” value in data set [7] is 6.3 µM.
